# High-throughput results (PubChem BioAssay)
# RGS4 pot = RGS4 potentiation or activation; B-score at 10 µM; 310,000 tested, 0.92% active; AID 463111; HEK293 M3R/inducible RGS4, carbachol calcium flux Fluo4; active compounds read low;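 active means B-score of the integrated calcium signal more than 4 SD below the library mean, with starting fluorescence not abnormally high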;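 further: negative B-score means reduced calcium response which marks RGS4 activation or potentiation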
#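 Also added: carbachol at ECmax as muscarinic agonist stimulus; Assay system: HEK293 cells with stable M3R and inducible RGS4; Timing: overnight RGS4 induction, 30 min dye load 37 °C, 20 min compound RT; Measured by: Fluo4-AM (2 µM) calcium-flux fluorescence, kinetic read.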
# MrgX1 allo act = human MrgX1 positive allosteric modulation, primary screen; Q96LB2; MrgX1-HEK293, Fluo-4 calcium flux, FDSS; active compounds read high; B-score at 10 µM; 310,000 tested, 0.63% active; AID 588675;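 active means plate-corrected calcium response at least 3 library SD above typical, normal starting fluorescence, not activating the receptor alone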;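 further: compound read alongside a low EC10 to EC30 dose of BAM8-22 agonist; peak minus trough fluorescence over baseline measured at the second addition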
# RGS4 inh = inhibitors of human RGS4 | P49798 | HEK293 M3R/RGS4 inducible, Fluo-4 calcium flux; active compounds read high; triggered by carbachol at its EC20 | B-score at 10 µM | 310,000 tested, 0.45% active | AID 463165;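 active means B-score, a plate-corrected calcium signal, over three deviations above library mean, with baseline fluorescence within five deviations of library mean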;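 further: RGS4 expression induced by doxycycline in cells with stable M3 receptor; B-score is computed from the integrated fluorescence ratio over baseline after carbachol; higher B-score means a larger calcium signal and so more RGS4 inhibition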
# Target sequence (P49798 whole entry, looked up): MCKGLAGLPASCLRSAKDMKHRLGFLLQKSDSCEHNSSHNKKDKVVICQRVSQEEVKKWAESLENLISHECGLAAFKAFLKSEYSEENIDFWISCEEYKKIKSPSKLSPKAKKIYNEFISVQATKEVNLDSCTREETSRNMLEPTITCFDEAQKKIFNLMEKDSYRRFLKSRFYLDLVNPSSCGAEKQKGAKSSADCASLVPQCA
# MrgX1 antagonist = blocks BAM8-22 activation of human MrgX1 receptor; B-score at 10 µM; AID 588676; Q96LB2; 310,000 tested, 1.3% active; MRGX1-HEK293 calcium flux, Fluo-4, BAM8-22 antagonism; active compounds read low;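 active means calcium-response B-score plate-corrected more than 3 library SD below zero, starting fluorescence within 5 deviations, no agonist response on first addition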;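 further: peak minus trough fluorescence over baseline after final BAM8-22 challenge near maximal dose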
# MrgX1 agonist = activates human MrgX1 receptor signaling. 310,000 tested, 0.44% active. B-score at 10 µM. MrgX1-HEK293 cells, Fluo-4 calcium fluorescence, agonist mode; active compounds read high;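 active means calcium response B-score plate-corrected fluorescence ratio at least 3 library SD, with starting fluorescence B-score inside 5 SD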
#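 Assay system: stable human MrgX1 HEK293 cell line. Quantity: 15,000 cells per well. Schedule: cells plated overnight, dye loaded 0.5 h 37 °C, 0.5 h room temperature. Detection: Fluo-4 NW calcium-flux fluorescence, kinetic read. Read-out basis: peak-minus-minimum fluorescence over baseline, converted to B scores. Control set: positive and negative control wells on each plate.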
# RGS4 activ val = RGS4 activation, validation assay. HEK293 M3R/RGS4 inducible, carbachol calcium flux Fluo4. AID 602282. inhibition, % at 10 µM. 1,100 tested, 89% active. shares compounds with RGS4 pot;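 active means inhibition above 3 SD of the buffer control wells, cut at about 41% in these data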;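 further: signal is the integrated peak-minus-minimum Fluo4 fluorescence over baseline ratio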
# M3R Ca counter = activity in cells without induced RGS4 expression | HEK293 M3R non-induced RGS4, Fluo4 calcium flux; after carbachol challenge at its EC90 | inhibition, % at 10 µM | shares compounds with RGS4 pot | 1,100 tested, 82% active | AID 602283;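 active means inhibition exceeding 3 SD of buffer-only control wells, cut at about 26% in these data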;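 further: percent drop in integrated peak-minus-baseline over baseline Fluo4 ratio after carbachol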
# * = called active by the depositor; i = inactive; x = no result shown. Shown are actives, neighbours in structure and some others; about 3.5% of the full set was active somewhere.
SMILES,RGS4 pot,MrgX1 allo act,RGS4 inh,MrgX1 antagonist,MrgX1 agonist,RGS4 activ val,M3R Ca counter
CCc1ccc2c(c1)Sc1ccccc1CC2N1CCN(C)CC1 (stereo unspecified),-8.9*,i,i,i,i,92*,90*
CCCCn1c2ccccc2c2nnc(SCCN3CCCCC3)nc21,-8.5*,x,i,x,x,92*,78*
O=c1c2ccccc2c(=O)n(Cc2ccccc2)n1Cc1ccccc1,i,i,i,i,i,x,x
COc1cccc(-c2nn(-c3ccc(C)cc3)cc2C(=O)N2CCc3cc(OC)c(OC)cc3C2)c1,-9.2*,i,i,i,i,45*,0
O=C(NCCN1CCOCC1)c1cc2ccccc2o1,i,i,i,i,i,x,x
CCN(CC)c1ccc(/C=N/NC(=O)c2cccc(N3CCCC3=O)c2)cc1,i,i,i,i,i,x,x
C/C=C(\C)C(=O)Nc1cccc(C2=NOC3(C2)C[C@H](C(N)=O)N(C(=O)C(c2ccccc2)c2ccccc2)C3)c1 (stereo partly specified),i,i,i,i,i,x,x
C=CCOC(=O)C1=C(C)NC(SCC)=C(C#N)C1c1ccc(Cl)cc1 (stereo unspecified),-7.6*,i,i,i,i,93*,84*
CCOC(=O)N1CCC(NC(=O)c2cnn3c(C(F)(F)F)cc(-c4cccc(OC)c4)nc23)CC1,-8.4*,i,i,i,i,0,0
CC1CCCN(CCOc2cccc(Oc3ccccc3)c2)C1 (stereo unspecified),-8.6*,i,i,i,i,90*,57*
COCCCNC(=O)c1c(N)n(/N=C/c2cccs2)c2nc3ccccc3nc12,-8.1*,i,i,i,i,0,0
CCCCCCCn1ccc(=N)cc1,-9.2*,i,i,i,i,69*,30*
Cc1ccc(S(=O)(=O)Nc2ccc(S(=O)(=O)NCC3CCCO3)cc2)cc1 (stereo unspecified),i,i,i,i,i,x,x
CC(C)=CCc1c(O)cc(O)c2c1OC(c1ccc(O)cc1)CC2=O (stereo unspecified),-9.9*,i,i,i,i,90*,86*
CC(=O)Nc1ccc(CN2CCN(C3CCCC3)C(CCO)C2)cc1 (stereo unspecified),-8*,i,i,i,i,88*,52*
CCC(C)Sc1nc2c(cnn2-c2ccc(C)cc2)c(=O)[nH]1 (stereo unspecified),i,i,i,i,i,x,x
CCCCCNCc1ccc(Cl)cc1,i,i,i,i,i,x,x
CN(C)C(CNC(=O)c1ccc(C2SCCS2)cc1)c1ccccc1 (stereo unspecified),-10*,i,i,i,i,94*,80*
Nc1cc(=O)[nH]c(SCC(=O)Nc2ccc(Oc3ccccc3)cc2)n1,-10*,i,i,i,i,0,0
CCCCNC(=S)Nc1cccc(C(C)=O)c1,i,i,i,i,i,x,x
COc1cc(/C=C2\SC(=S)N(C(C(=O)O)c3ccccc3)C2=O)ccc1O (stereo unspecified),i,i,i,i,i,x,x
Cc1c(-c2ccccn2)c(=O)[nH]n1-c1ccc(F)cc1,i,i,i,i,i,x,x
COc1cccc(OCCn2cc(C(=O)c3ccco3)c3ccccc32)c1,-11*,i,i,i,i,90*,50*
Cc1ccc(C(=O)N2CCN(c3ccc(NC(=O)COc4ccccc4C)cc3)CC2)cc1,-8.4*,i,i,i,i,61*,39*
CNS(=O)(=O)c1cccc(C(=O)NCC(c2ccco2)N(C)C)c1 (stereo unspecified),i,i,i,i,i,x,x
COC(=O)c1cc(-c2cccc(OC)c2)c2c(=O)[nH]c(=O)n(C)c2n1,i,i,i,i,i,x,x
Cc1cc(C(=O)OCc2nnc(-c3ccccc3)o2)c(C)n1-c1ccccc1,-8.9*,i,i,i,i,94*,85*
COc1cc(OC)cc(C(=O)N[C@H](C(=O)Nc2nc(-c3ccc(OC)c(OC)c3)cs2)C(C)C)c1,i,i,i,i,i,x,x
